Assay results as given in ChEMBL document CHEMBL4513216, “Probing the Open Global Health Chemical Diversity Library for Multistage-Active Starting Points for Next-Generation Antimalarials” (ACS Infect Dis, 2020).

Test: Toxicity liver stage against HepG2, at 10uM
Assay type: cell-based
Parameters: test concentration 10 uM, cell line HepG2-A16-CD81EGFP
Conditions: human, HepG2-A16-CD81EGFP cells; read-out: INHIBITION
Procedure, shortened: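 Uninfected HepG2-A16-CD81EGFP cells, 3 × 10^3 per well, 1536-well, plated on prespotted compound at 10 μM final, parasite-free screening media added to match infected plates; puromycin 10 μM positive, DMSO 0.5% negative; run in parallel with 48 h PbLuc assay at 37 °C, 5% CO2; viability by CellTiter-Glo luminescence, normalized to controls.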

Structure (SMILES)	cytotoxicity at 10 µM
CN1C(=O)CO[C@H](c2ccc(NC(=O)Nc3ccccc3)cc2)[C@H]1CO	-1.63%
CO[C@H]1COCCN(Cc2c[nH]c3ccccc23)C1	4.65%
CCC(=O)Nc1ccccc1Sc1nc(Br)nn1C	3.28%
O=C(NCCOCCO)c1cccnc1Oc1ccc(Cl)cc1	1.38%
COc1ccccc1CN1CC(O)CN(C(=O)OCC(C)C)CC1=O (stereo unspecified)	-6.19%
COc1ccc(S(=O)(=O)NCCC(O)c2ccccc2)c(C)c1 (stereo unspecified)	0.174%
CCCS(=O)(=O)N1CCC2(CCCC(=O)N2C)CC1	3.29%
CN(Cc1ccco1)C1CCC12CCN(C(=O)c1ccncc1)CC2 (stereo unspecified)	2.82%
CC(=O)N1CCC2(CCN(S(=O)(=O)c3ccccc3)CC2)C1	-2.83%
O=C(c1ccc[nH]1)N1Cc2nccn2CC(COc2cccnc2)C1 (stereo unspecified)	18.1%
O=C(c1cccc(F)c1)N1CCc2ncc(Cn3cccn3)n2CC1	2.05%
O=C(NC1CC1)[C@@H]1CCO[C@@H]2CCN(C3CCCC3)C[C@H]21	13.3%
CC(=O)N1CCCC2(CN(Cc3ccccc3C(F)(F)F)CCO2)C1 (stereo unspecified)	7.28%
CCOCC1CN(C(=O)c2ccco2)Cc2nn(C)cc21 (stereo unspecified)	3.86%
COc1ccc(C2SCC(=O)Nc3ccsc32)cc1OC (stereo unspecified)	-0.898%
CCOC(=O)N1CCN(c2nc(N3CCCC3)c3ccccc3n2)CC1	-5.31%
Cc1cc(SCC(N)=O)nc(-c2cccc(F)c2)n1	-1.9%
CS(=O)(=O)N1CC[C@]2(C[C@@H](OCC3CCC3)CO2)C1	-6.66%
Cn1cc(-c2ncnc3c2CCN(C(=O)N2CCOCC2)CC3)cn1	-11.3%
CC(C)N(C)C(=O)C1=NOC2(CCN(C(=O)c3ccncc3)C2)C1 (stereo unspecified)	-0.237%
CCn1cc(C(=O)NCc2ccc3c(c2)OCO3)c(C)n1	9.9%
Cc1ccc(Cn2nc(C)c3c(C(=O)O)c(Cl)c(C)nc32)cc1	5.53%
COCCCNc1cc(C)nn2cnnc12	6%

Structure (SMILES)	cytotoxicity at 10 µM
Cc1nn(C)c2c(=O)n(C(C)C)c(NCC3CCCO3)nc12 (stereo unspecified)	13.9%
O=C(c1ccc(-c2ccc(O)nc2)s1)N1CCSCC1	3.96%
CN1CCN(C(=O)CCn2ncc3ccccc32)CC(C(N)=O)C1 (stereo unspecified)	4.33%
Cc1cc2c(=O)n(CC(=O)N3CCn4cccc4C3C(C)C)cnc2s1 (stereo unspecified)	3.77%
COCC(=O)NCc1cnc(C)nc1-c1cn(C)c2ccc(OC)cc12	11.9%
COCCNc1ncc(-c2cccc(OC)c2)c(-c2nccn2C)n1	7.49%
CNc1cnc(CC2COCCN(Cc3cccc(C)n3)C2)cn1 (stereo unspecified)	8%
CNC(=O)C1CN(C(C)C)CCN1c1nc(C)cc(C)n1 (stereo unspecified)	-10.4%
Cc1oc2c(c1C(=O)N1CC[C@H](O)[C@]3(CCCO3)C1)CCCC2	2.75%
COc1ccc(C(=O)N2CCOCC2c2[nH]ncc2C)cc1F (stereo unspecified)	2.21%
c1ccc(CN2CCCC[C@H]3CN(c4ncccn4)C[C@H]32)cc1	-3.81%
CCn1cc(CNCC(c2ccc(Cl)cc2)n2cccn2)cn1 (stereo unspecified)	6.67%
CCOC(=O)CCCc1ccc2c(c1)CC(=O)N2	1.23%
CN1CCC(N(Cc2ccccc2)C(=O)c2ccn3ccnc3c2)CC1	5.63%
CC1COc2ccccc2N1C(=O)CCc1cscn1 (stereo unspecified)	1.88%
CN(Cc1cc2ccccc2o1)S(C)(=O)=O	1.66%
CCS(=O)(=O)Cc1csc(-c2ccc(S(C)(=O)=O)cc2)n1	8.8%
CC1CN(C(=O)C2(c3cccc(F)c3)CCOCC2)CCO1 (stereo unspecified)	4.89%
COc1ccc2c(c1)CCCN2C(=O)CN1CCOC(CN(C)C)C1 (stereo unspecified)	-2.93%
CCCc1cc(C(=O)NCCCC(=O)N2Cc3ccccc3C2)[nH]n1	8.81%
CCc1cc(CNC(=O)N(C2CC2)C(C)c2ccco2)on1 (stereo unspecified)	-0.335%
O=C(NCc1ccccn1)NCC(c1ccco1)N1CCCC1 (stereo unspecified)	-2.56%
O=C1OCCN1CCS(=O)(=O)c1cccc(Cl)c1	-0.82%

Structure (SMILES)	cytotoxicity at 10 µM
CCOc1cccc(COC(=O)c2cscn2)n1	-0.262%
N#Cc1nccnc1NC1CCN(c2ccccc2Br)C1 (stereo unspecified)	3.92%
CC(C)c1nnc2n1CC(CNCc1nnc(C(C)(C)C)o1)CC2 (stereo unspecified)	-21.6%
Cc1nc2ccccc2n(Cc2nnnn2C2CC2)c1=O	-10.3%
Cc1ncc(CN(C)Cn2nc(-c3ccccc3)oc2=O)s1	-2.81%
C1CCN(CCOC2CCNCC2)CC1	6.88%
O=C(NCCC(=O)N1CCCC1)c1cccnc1	11%
CCC(C)(C)NC(=O)CSCc1ccc(S(=O)(=O)N(C)C)o1	5.94%
Cc1ccc2c(c1)OCCCC2NCc1nccn1Cc1ccccc1 (stereo unspecified)	-9.4%
O=S(=O)(NCc1ccc(S(=O)(=O)N2CCCC2)s1)c1cc(Cl)ccc1Cl	-43.4%
NC(=O)NC(CC(=O)N1CCc2sccc2C1)c1ccccc1F (stereo unspecified)	3.5%
Cn1ncc2c1CCCC2NCc1cccnc1 (stereo unspecified)	0.999%
CC(=O)N1CCCN(C(=O)NCCCNS(C)(=O)=O)CC1	-10.3%
Cc1noc(COCC(=O)Nc2ncccc2Br)n1	2.13%
CCSc1ccc(C(=O)Nc2c(C)nn(C(C)C)c2C)cn1	-24.4%
CC(CN1CCN(C)CC1)NC(=O)c1cc(Cl)c2c(c1)OCO2 (stereo unspecified)	-14%
CS(=O)(=O)N1CCC2(CC1)CC(CC(=O)NCC1CC1)c1ccccc12 (stereo unspecified)	7.65%
CCCc1cc(C(=O)N(CC)Cc2ccncc2)[nH]n1	-6.52%
CCN(CC)C(=O)C1CCCN(c2ncnc3oc(C)nc23)C1 (stereo unspecified)	1.61%
Cc1cccc(C(C(=O)NCc2cc(C)[nH]n2)N(C)C)c1 (stereo unspecified)	-3.07%
O=C(O)c1cc(N2C[C@H](NC(=O)C3CCOCC3)[C@@H](C3CC3)C2)ccn1	-4.23%
CCCSCC(=O)N1CCCC2(CCC(=O)N(CCc3c[nH]cn3)C2)C1 (stereo unspecified)	-0.0682%
Cc1nc[nH]c1C(=O)N1CCCC2(CN(C)C(=O)O2)C1 (stereo unspecified)	1.2%

Structure (SMILES)	cytotoxicity at 10 µM
COc1cccc(CCC2CCCN(C(=O)C3=NN(C)C(=O)CC3)C2)c1 (stereo unspecified)	-2.06%
CC(=O)c1cc(CC(=O)NCc2c(F)cccc2F)cs1	-8.51%
CCCN(C)C(=O)c1ccc2c(c1)[nH]c(=O)n2CCOCC	-30.6%
Cc1ccc(OC2(C(=O)O)CCN(C(=O)c3ccc(F)cc3)CC2)cn1	-18.1%
O=C(N[C@@H]1CCNC[C@H]1O)c1ccc(F)c(Cl)c1	-11.1%
COC(=O)Nc1ccc(CNc2cncc(-n3cccn3)n2)cc1	-5.78%
CCc1c(C(=O)N2CCNC(=O)C2)cnn1C(C)(C)C	-20.3%
CCN1CCOC(CNCc2ccc(OCc3ccccn3)cc2)C1 (stereo unspecified)	-7.83%
CC(O)CNCc1c(C(C)C)nn(C)c1N1CCOCC1 (stereo unspecified)	-3.48%
O=C(NCC1CCOC1)Nc1ccc(Oc2ccc(F)cc2)nc1 (stereo unspecified)	-13.7%
CC(Nc1cccc(CN2CCOC2=O)c1)C(=O)NC(=O)NC(C)(C)C (stereo unspecified)	-10.9%
O=C(CCc1ccc(-c2ccccc2)[nH]1)N1CCCC(n2ccnc2)C1 (stereo unspecified)	-15.7%
CC(C)(C)c1cc(NC(=O)CN2CCC(N3CCNC3=O)CC2)on1	-2.05%
Cc1cnn(CC2CCCN2C(=O)c2ccc(Cl)cc2F)c1 (stereo unspecified)	-19%
CCn1ccnc1CN1CCCN(C(=O)Cc2ccc(C)cc2)CC1	-7.29%
CCN(Cc1cccc(F)c1)Cc1nc2c(cnn2C)c(=O)[nH]1	3.71%
CC(=O)N(Cc1ncc(C)o1)C1CCN(Cc2ccon2)C1 (stereo unspecified)	-9.03%
CCn1cnnc1C1CCN(C(=O)c2ccccc2OC)CC1	-8.62%
Cn1ccnc1CN1CCCN(C(=O)c2ccc3c(c2)COC3)CC1	-10.9%
Cn1cc(C(=O)NC2CCN(Cc3ccn(C)c(=O)c3)CC2)cn1	-16.7%
CNc1nc(CNC(=O)Nc2cccc(F)c2C)cs1	-5.43%
Cc1cccc(-c2nc(CN3CCc4cnc(C)nc4C3)no2)c1	-8.42%
CC(C)c1noc(CCC(=O)NCC2CCOC2)n1 (stereo unspecified)	4.57%

Structure (SMILES)	cytotoxicity at 10 µM
Cc1cnc(CN(C)C2CCN(Cc3ccccc3C#N)C2)o1 (stereo unspecified)	1.08%
COCCc1noc(CN2CCCC2c2c(C)nn(C)c2C)n1 (stereo unspecified)	-5.73%
FC(F)(F)Cn1ccnc1CN1CCOC(Cn2cccn2)C1 (stereo unspecified)	0.0962%
Cc1nn(C)c(Cl)c1C1CCCN1CC(=O)NCc1ccccn1 (stereo unspecified)	-2.07%
CC(C)c1nnc(NC(=O)NCc2ccc(CO)c(F)c2)s1	6.54%
O=C1CC2(CCCNC2)C(=O)N1Cc1ccc(Cl)cc1 (stereo unspecified)	-1.57%
Cc1ccoc1C(=O)N1Cc2c(CN3CCCCC3)nn(C)c2C1	-1.16%
CC(C)C(=O)N1CC[C@H]2N(C)CC[C@@]2(C(=O)N2CCCC2)CC1	5.5%
CC(=O)N1CC[C@H]2OCC[C@@]2(C(=O)NCCc2ccccn2)C1	6%
CN(C)C(=O)CO[C@H]1CN(Cc2ccccc2)[C@@H]2CCCO[C@H]12	-8.1%
C[C@H]1CN(CC2CCOCC2)C[C@@]12CCN(Cc1cccnc1)C2=O	1.73%
c1cncc(N2CCCC3(CCN(CC4CCCO4)CC3)C2)c1 (stereo unspecified)	5.15%
c1ccc(CN2CCc3c(COCc4ccncc4)cncc3C2)nc1	6.53%
O=C1[C@@H]2CN(C3CCOCC3)C[C@H]2CCN1CC1CC1	4.17%
O=C1[C@H]2CN(Cc3ccc(F)cc3)C[C@H]2CN1CCN1CCCC1	-13.2%
COc1cccc(-c2n[nH]cc2CNC2CCN(C3CC3)CC2)c1	-3.78%
COc1cccc(-n2cc3[nH]c(=O)[nH]n3c2=O)c1	-6.47%
CC(C)(C)CC(=O)N1C[C@@H]2C[C@@H]1CN2	6.59%
COCCC(=O)NCC1CCC(C(c2ccccn2)N(C)C)CC1 (stereo unspecified)	11.5%
